Reference: ChEMBL document CHEMBL2424622, “Development of amino-pyrimidine inhibitors of c-Jun N-terminal kinase (JNK): kinase profiling guided optimization of a 1,2,3-benzotriazole lead” (Bioorg Med Chem Lett, 2013)

Experiments:
[1] = target: BDNF/NT-3 growth factors receptor (Homo sapiens) (UniProt Q16620); assay: Competitive binding affinity to TRKB (unknown origin) at 10 uM in presence of ATP relative to control
[2] = target: T1, Serine/threonine-protein kinase LATS2 (Homo sapiens) (UniProt Q9NRM7); assay: Competitive binding affinity to LATS2 (unknown origin) at 10 uM in presence of ATP relative to control
T1 sequence (whole entry): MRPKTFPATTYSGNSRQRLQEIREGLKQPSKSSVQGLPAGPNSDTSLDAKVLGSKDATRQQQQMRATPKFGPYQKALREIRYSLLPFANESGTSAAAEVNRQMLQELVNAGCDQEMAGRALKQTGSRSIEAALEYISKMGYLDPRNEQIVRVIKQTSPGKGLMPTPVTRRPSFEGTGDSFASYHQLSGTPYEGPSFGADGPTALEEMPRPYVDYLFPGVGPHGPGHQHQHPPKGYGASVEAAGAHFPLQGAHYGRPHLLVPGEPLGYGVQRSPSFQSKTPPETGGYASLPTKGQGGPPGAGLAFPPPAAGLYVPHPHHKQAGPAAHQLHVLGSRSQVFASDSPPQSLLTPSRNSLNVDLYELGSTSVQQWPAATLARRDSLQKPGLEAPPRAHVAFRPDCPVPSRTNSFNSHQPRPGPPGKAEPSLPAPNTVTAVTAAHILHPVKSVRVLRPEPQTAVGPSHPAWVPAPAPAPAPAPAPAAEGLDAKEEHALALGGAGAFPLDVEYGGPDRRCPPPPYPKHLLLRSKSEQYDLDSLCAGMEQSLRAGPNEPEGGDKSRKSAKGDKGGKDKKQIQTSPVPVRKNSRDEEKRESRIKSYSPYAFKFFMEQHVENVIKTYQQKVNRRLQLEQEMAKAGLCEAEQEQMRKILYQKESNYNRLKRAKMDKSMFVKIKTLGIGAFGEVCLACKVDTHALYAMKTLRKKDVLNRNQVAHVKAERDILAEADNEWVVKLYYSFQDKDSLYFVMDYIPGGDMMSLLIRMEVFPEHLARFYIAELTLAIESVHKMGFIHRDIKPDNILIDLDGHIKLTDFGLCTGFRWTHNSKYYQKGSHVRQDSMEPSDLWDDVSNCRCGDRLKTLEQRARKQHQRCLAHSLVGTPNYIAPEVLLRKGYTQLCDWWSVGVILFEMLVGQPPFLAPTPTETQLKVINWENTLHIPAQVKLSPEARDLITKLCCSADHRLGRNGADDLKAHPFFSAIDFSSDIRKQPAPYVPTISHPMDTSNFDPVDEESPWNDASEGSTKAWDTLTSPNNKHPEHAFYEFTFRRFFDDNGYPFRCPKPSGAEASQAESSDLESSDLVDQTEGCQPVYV

[3] = target: Ribosomal protein S6 kinase alpha-2 (Homo sapiens) (UniProt Q15349); assay: Competitive binding affinity to RPS6KA2 kinase domain 2 (unknown origin) at 10 uM in presence of ATP relative to control
Chain of Ribosomal protein S6 kinase alpha-2 (Homo sapiens) (Q15349 whole entry, the tested form may be a part): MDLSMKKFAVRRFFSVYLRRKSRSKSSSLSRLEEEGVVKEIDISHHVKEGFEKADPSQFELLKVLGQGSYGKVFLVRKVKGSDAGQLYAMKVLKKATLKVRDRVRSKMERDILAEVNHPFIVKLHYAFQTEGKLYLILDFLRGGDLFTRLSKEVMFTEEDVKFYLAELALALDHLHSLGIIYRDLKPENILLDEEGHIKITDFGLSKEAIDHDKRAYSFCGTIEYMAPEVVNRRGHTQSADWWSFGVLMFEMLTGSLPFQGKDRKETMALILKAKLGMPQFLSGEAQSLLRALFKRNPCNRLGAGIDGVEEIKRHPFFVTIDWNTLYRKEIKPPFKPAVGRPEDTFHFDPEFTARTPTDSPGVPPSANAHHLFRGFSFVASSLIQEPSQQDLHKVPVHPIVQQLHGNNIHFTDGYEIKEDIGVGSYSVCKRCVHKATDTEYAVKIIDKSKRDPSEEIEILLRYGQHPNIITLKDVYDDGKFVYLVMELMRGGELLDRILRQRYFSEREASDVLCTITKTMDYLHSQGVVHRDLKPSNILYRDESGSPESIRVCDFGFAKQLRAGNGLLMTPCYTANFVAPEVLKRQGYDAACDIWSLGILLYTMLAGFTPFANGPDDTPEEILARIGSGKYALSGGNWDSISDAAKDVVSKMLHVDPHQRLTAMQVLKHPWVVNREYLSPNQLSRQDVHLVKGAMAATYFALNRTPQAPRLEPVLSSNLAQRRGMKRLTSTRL

[4] = target: Serine/threonine-protein kinase MRCK alpha (Homo sapiens) (UniProt Q5VT25); assay: Competitive binding affinity to MRCKA (unknown origin) at 10 uM in presence of ATP relative to control
Chain of Serine/threonine-protein kinase MRCK alpha (Homo sapiens) (Q5VT25 whole entry): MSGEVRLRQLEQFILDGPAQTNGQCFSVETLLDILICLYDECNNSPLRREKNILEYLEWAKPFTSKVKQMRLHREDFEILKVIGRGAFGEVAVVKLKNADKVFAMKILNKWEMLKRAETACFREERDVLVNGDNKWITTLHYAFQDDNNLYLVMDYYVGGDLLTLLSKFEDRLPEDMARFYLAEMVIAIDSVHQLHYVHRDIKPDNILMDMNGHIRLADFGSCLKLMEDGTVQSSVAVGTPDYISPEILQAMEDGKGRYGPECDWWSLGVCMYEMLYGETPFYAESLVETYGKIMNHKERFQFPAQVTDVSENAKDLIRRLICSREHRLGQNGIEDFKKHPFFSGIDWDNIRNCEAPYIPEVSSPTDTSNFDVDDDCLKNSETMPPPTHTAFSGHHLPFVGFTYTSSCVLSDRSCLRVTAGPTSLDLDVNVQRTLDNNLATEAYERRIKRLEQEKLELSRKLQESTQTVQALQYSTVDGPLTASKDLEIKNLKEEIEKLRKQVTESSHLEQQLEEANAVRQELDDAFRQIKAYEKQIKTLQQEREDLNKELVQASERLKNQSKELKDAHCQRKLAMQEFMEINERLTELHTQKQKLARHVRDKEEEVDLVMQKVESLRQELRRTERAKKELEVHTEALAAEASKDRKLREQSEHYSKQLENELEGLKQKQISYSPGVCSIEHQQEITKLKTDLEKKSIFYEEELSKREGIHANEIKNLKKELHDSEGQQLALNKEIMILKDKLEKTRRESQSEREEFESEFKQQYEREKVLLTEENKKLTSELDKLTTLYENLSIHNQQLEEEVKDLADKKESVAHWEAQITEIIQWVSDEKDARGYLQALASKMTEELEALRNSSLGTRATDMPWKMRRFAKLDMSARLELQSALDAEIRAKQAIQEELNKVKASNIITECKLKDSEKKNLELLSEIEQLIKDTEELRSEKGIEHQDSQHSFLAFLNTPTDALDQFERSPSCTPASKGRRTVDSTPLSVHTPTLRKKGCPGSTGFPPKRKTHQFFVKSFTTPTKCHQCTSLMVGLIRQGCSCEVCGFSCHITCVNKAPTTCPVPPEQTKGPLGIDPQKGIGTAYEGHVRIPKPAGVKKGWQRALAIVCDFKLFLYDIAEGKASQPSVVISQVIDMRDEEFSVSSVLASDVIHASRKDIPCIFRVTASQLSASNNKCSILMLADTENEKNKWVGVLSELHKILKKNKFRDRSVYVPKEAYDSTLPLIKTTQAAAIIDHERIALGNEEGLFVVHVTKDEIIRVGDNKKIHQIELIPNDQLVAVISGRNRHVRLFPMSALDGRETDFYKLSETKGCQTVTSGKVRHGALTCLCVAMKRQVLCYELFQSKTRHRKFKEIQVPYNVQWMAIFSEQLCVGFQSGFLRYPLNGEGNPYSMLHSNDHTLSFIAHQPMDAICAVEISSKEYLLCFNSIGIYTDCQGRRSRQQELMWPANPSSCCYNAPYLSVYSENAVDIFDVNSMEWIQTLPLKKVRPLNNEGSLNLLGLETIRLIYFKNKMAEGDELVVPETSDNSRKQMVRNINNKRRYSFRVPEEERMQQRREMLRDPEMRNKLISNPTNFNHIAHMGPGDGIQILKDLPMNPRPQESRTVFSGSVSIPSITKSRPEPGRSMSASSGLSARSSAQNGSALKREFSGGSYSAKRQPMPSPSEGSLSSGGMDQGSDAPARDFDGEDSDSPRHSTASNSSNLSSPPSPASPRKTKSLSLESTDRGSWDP
Outline: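 In vitro ATP-site competition binding assay across a diverse panel of 128 kinases, with compound tested at a single concentration. Kinase selectivity scores (S15) were calculated from the panel profiles.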

[5] = target: T2, Serine/threonine-protein kinase 17A (Homo sapiens) (UniProt Q9UEE5); assay: Competitive binding affinity to STK17A (unknown origin) at 10 uM in presence of ATP relative to control
T2 sequence (whole entry): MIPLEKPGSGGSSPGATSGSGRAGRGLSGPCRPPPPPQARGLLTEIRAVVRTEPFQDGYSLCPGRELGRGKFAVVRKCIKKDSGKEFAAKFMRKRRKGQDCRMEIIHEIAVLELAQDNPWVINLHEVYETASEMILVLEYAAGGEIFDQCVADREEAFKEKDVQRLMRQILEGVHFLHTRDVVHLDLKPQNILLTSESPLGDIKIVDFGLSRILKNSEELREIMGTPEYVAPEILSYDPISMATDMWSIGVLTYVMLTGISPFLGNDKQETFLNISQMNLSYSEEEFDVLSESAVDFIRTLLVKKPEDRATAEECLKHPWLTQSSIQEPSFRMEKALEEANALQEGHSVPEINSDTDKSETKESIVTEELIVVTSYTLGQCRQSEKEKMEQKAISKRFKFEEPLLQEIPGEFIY

[6] = target: T3, Serine/threonine-protein kinase 4 (Homo sapiens) (UniProt Q13043); assay: Competitive binding affinity to STK4 (unknown origin) at 10 uM in presence of ATP relative to control
T3 sequence (whole entry): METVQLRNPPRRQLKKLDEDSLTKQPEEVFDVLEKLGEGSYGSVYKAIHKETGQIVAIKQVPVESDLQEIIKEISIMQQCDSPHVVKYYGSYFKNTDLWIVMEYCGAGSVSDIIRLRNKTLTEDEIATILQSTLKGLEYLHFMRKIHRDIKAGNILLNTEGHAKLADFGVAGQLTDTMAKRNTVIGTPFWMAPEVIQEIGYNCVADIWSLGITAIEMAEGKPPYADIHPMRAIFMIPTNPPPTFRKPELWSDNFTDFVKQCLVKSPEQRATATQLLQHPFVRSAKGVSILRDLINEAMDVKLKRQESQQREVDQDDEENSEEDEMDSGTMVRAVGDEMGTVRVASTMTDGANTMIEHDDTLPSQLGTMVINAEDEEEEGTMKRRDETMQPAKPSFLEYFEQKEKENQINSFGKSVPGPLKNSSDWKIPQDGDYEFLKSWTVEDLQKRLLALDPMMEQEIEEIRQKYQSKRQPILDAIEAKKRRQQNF

Chain of BDNF/NT-3 growth factors receptor (Homo sapiens) (Q16620 32-822 limits assumed): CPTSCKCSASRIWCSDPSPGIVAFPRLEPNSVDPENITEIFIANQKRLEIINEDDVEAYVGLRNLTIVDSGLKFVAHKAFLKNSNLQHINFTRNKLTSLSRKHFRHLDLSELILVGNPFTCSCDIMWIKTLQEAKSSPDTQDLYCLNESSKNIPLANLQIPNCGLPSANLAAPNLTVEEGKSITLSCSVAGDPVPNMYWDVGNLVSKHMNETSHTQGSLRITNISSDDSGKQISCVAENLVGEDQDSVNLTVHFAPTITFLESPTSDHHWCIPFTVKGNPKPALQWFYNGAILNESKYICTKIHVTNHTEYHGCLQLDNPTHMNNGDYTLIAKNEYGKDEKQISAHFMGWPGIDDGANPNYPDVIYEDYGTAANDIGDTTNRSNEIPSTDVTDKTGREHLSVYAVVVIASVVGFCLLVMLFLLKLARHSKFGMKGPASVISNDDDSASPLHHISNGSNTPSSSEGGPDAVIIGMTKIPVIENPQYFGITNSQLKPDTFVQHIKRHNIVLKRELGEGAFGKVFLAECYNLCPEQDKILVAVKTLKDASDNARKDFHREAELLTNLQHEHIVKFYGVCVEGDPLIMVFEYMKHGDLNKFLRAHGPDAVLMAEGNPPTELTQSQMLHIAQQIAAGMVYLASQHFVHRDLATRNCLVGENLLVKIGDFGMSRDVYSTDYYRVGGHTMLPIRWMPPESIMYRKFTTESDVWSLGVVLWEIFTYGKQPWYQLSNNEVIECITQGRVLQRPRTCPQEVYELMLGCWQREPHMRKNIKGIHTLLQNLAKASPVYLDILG

| Structure (SMILES) | inhibition [1] | inhibition [2] | inhibition [3] | inhibition [4] | inhibition [5] | inhibition [6] |
| --- | --- | --- | --- | --- | --- | --- |
| O[C@H]1CC[C@H](Nc2nccc(-n3ncc4ccccc43)n2)CC1 | < 50% | < 50% | < 50% | < 50% |  |  |
| O[C@H]1CC[C@H](Nc2nccc(-n3ccc4ccccc43)n2)CC1 | < 50% | < 50% | < 50% | < 50% |  |  |
| N[C@H]1CC[C@H](Nc2nccc(-n3nnc4ccccc43)n2)CC1 |  |  |  |  | 100% | < 50% |
| O[C@H]1CC[C@H](Nc2nccc(-c3n[nH]c4ccccc34)n2)CC1 | 100% |  |  | < 50% | 100% | < 50% |

Continued, values first:

| inhibition [1] | inhibition [2] | inhibition [3] | inhibition [4] | inhibition [5] | inhibition [6] | Structure (SMILES) |
| --- | --- | --- | --- | --- | --- | --- |
| < 50% | < 50% | 87% | < 50% |  |  | O[C@H]1CC[C@H](Nc2nccc(-n3nnc4ccccc43)n2)CC1 |
|  |  |  |  | 97% | < 50% | O=C([C@H]1CC[C@H](Nc2nccc(-n3nnc4ccccc43)n2)CC1)N1CCOCC1 |
